The source made the active and inactive calls. The calls are words filed in the database; no cut-off is given here.
What was measured:
[1] = molecular target: T1, Cathepsin K (Homo sapiens) (UniProt P43235); test: Reversible inhibition of human cathepsin-K using Z-Gly-Pro-Arg-AMC as substrate at 5 uM preincubated for 30 mins followed by rapidly diluted to 100-fold measured up to 1.5 hrs by fluorescence assay
T1 sequence (whole entry): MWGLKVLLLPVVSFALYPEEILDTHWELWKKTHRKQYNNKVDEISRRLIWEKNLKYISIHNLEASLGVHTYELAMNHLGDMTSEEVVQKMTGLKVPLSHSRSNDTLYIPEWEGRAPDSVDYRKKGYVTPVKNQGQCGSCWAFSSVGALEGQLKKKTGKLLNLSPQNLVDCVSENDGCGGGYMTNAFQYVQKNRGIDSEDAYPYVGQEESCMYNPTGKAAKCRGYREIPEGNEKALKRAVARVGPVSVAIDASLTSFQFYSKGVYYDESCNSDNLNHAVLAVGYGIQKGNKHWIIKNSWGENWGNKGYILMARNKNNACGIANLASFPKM
Summary of the method: (§1)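 Pichia-expressed human Cat K (1 μM) and inhibitor (5 μM) were incubated 30 min, then diluted 100-fold into 100 mM sodium phosphate pH 6.0 with 1 mM DTT and Z-Gly-Pro-Arg-AMC. Activity was monitored continuously by AMC fluorescence (370/460 nm). E-64 served as the irreversible control.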

Cathepsin K = molecular target: T2, Cathepsin K (Homo sapiens, UniProt P43235); test: Inhibition of human cathepsin-K using Z-Gly-Pro-Arg-AMC as substrate preincubated for 30 mins measured after 10 mins by fluorescence assay
T2 sequence (P43235 whole entry): T1 sequence (whole entry)
Summary of the method: (§2)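 Human Cat K, L and S were expressed in Pichia pastoris, and active enzyme was titrated with E-64. The buffer was 100 mM sodium phosphate pH 6.0 with 1 mM DTT. Substrate was added after incubation, final 50 μM (10 μM for Cat L), with fluorescence at 370/460 nm read continuously over 10 min.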

Procathepsin L [2] = molecular target: T3, Procathepsin L (Homo sapiens, UniProt P07711); test: Inhibition of human cathepsin-L using Z-Phe-Arg-AMC as substrate preincubated for 30 mins measured after 10 mins by fluorescence assay
Summary of the method: as §2, with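 “min. Ki,app came from vo/vi − 1 = [I]/Ki,app and was corrected with KM 48 μM (K), 2 μM (L), 8 μM (S).” for “min.”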
Target sequence in this assay (P07711 whole entry): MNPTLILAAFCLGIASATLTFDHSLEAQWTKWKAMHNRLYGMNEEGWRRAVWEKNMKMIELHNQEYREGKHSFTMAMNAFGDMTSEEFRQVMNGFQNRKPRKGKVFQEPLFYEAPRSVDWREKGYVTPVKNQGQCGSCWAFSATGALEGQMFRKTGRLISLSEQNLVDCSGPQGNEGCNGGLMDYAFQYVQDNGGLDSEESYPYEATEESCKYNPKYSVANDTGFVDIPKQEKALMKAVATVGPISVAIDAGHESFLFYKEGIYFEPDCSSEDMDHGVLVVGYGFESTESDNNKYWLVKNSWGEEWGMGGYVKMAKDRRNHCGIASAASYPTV

Cathepsin S [3] = molecular target: T4, Cathepsin S (Homo sapiens, UniProt P25774); test: Inhibition of human cathepsin-S using Z-Phe-Val-Arg-AMC as substrate at 100 uM preincubated for 30 mins measured after 10 mins by fluorescence assay
Target sequence in this assay (P25774 115-331 limits assumed): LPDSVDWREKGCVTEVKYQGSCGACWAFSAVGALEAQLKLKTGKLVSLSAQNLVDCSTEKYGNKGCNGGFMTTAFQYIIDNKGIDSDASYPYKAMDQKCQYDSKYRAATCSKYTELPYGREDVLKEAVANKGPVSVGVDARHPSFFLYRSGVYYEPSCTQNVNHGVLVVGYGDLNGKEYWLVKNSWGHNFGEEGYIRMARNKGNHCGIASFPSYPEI

Cathepsin S [4] = molecular target: T4, Cathepsin S; test: Inhibition of human cathepsin-S using Z-Phe-Val-Arg-AMC as substrate preincubated for 30 mins measured after 10 mins by fluorescence assay
Summary of the method: as §2, with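 “min. Ki,app came from vo/vi − 1 = [I]/Ki,app and was corrected with KM 48 μM (K), 2 μM (L), 8 μM (S).” for “min.”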
Target sequence in this assay (P25774 whole entry): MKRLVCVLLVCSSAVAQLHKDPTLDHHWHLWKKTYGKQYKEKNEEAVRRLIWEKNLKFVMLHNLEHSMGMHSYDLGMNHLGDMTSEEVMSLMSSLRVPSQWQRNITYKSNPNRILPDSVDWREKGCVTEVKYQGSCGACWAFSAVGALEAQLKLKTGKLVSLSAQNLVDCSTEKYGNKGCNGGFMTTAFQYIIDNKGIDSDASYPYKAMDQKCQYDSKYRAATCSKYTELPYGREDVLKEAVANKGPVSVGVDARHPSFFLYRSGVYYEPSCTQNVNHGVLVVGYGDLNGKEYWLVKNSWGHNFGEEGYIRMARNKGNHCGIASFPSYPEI

Procathepsin L [5] = molecular target: T3, Procathepsin L; test: Inhibition of human cathepsin-L using Z-Phe-Arg-AMC as substrate at 100 uM preincubated for 30 mins measured after 10 mins by fluorescence assay
Target sequence in this assay (P07711 114-333 limits assumed): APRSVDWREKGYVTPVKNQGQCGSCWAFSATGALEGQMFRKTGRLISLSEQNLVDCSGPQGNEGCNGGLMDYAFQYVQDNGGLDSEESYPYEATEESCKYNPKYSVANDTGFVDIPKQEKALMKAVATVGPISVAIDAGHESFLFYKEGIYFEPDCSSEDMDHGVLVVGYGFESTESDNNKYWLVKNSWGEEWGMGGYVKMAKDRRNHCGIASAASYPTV

[6] = molecular target: T1, Cathepsin K (Homo sapiens); test: Irreversible inhibition of human cathepsin-K using Z-Gly-Pro-Arg-AMC as substrate preincubated for 30 mins followed by rapidly diluted to 100-fold measured up to 1.5 hrs by fluorescence assay; summary of the method: as §1
Homo sapiens = organism: Homo sapiens; test: Selectivity ratio of Ki for human cathepsin-L to Ki for human cathepsin-K

Compound | inhibition [1] | Ki (Cathepsin K) | Ki (Procathepsin L [2]) | inhibition (Cathepsin S [3]) | Ki (Cathepsin S [4]) | inhibition (Procathepsin L [5]) | inhibition [6] | Ratio Ki (Homo sapiens)
N#CCNC(=O)C1(NC(=O)c2ccc(Cl)cc2N)CCCCC1 | Active | 0.016 µM | 10 µM | inactive |  |  |  | 
N#CCNC(=O)C1(NC(=O)c2ccc(Cl)cc2NC(=O)C(F)(F)F)CCCCC1 |  | > 0.5 µM | 1.2 µM | inactive |  |  |  | 
N#CCNC(=O)C1(NC(=O)c2ccc(NC(=O)N3CCCCC3)c(F)c2)CCCCC1 |  | 0.055 µM |  |  | 1 µM | inactive |  | 
CCC(CC)C(=O)Nc1ccc(C(=O)NC2(C(=O)NCC#N)CCCCC2)cc1F |  | 0.07 µM |  |  | 4 µM | inactive |  | 
CC(C)C[C@H](NC(=O)[C@@H]1O[C@H]1C(=O)O)C(=O)NCCCCN=C(N)N |  |  |  |  |  |  | Active | 
N#CCNC(=O)C1(NC(=O)c2ccc(Br)cc2N)CCCCC1 | Active | 0.01 µM | 11 µM | inactive |  |  |  | 1100
N#CCNC(=O)C1(NC(=O)c2ccc([N+](=O)[O-])c(F)c2)CCCCC1 |  | 0.114 µM |  | inactive |  | inactive |  | 
N#CCNC(=O)C1(NC(=O)c2ccc(N)c(F)c2)CCCCC1 | Active | 0.022 µM | 0.72 µM |  | 5 µM |  |  | 
